Data on 35 molecules can be found in ChEMBL document CHEMBL4699669, “Discovery of a Potent Adenine-Benzyltriazolo-Pleuromutilin Conjugate with Pronounced Antibacterial Activity against MRSA” (J Med Chem, 2020).

SMILES strings stand for the structures. In brackets after ≈: the same amount, converted by molar mass.

This test relates to Staphylococcus aureus. In words: Antibacterial activity against methicilin-resistant Staphylococcus aureus USA300 FPR3757 incubated for 20 to 24 hrs by microbroth dilution assay. The note with it: time hrs 20-24. The class given is functional. In short, it runs like this:
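Broth microdilution per EUCAST in Mueller-Hinton broth. Inoculum 5.0·10^5 CFU/mL, prepared from overnight single-colony cultures at OD600 0.1 then diluted 100x. Final compound concentrations 0.015–16 µg/mL. Incubation at 37 °C for 20–24 h, protected from light. MIC is the lowest concentration with no visible growth. Each replicate uses three cultures; n = 2–3.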
In the case of `C=C[C@]1(C)C[C@@H](OC(=O)Cn2cc(-c3cccc(-n4cnc5c(N)ncnc54)c3)nn2)[C@]2(C)[C@H](C)CC[C@]3(CCC(=O)[C@H]32)[C@@H](C)[C@@H]1O`, the MIC (as a rule, the lowest concentration found to suppress growth) came to 0.06 µg/mL (≈ 0.0939 µM).

With `C=C[C@]1(C)C[C@@H](OC(=O)Cn2cc(-c3ccc(-n4cnc5c(N)ncnc54)cc3)nn2)[C@]2(C)[C@H](C)CC[C@]3(CCC(=O)[C@H]32)[C@@H](C)[C@@H]1O`, the MIC stood at 0.5 µg/mL (≈ 0.783 µM).

In turn, `C=C[C@]1(C)C[C@@H](OC(=O)Cn2cc(-c3cccc(CN)c3)nn2)[C@]2(C)[C@H](C)CC[C@]3(CCC(=O)[C@H]32)[C@@H](C)[C@@H]1O` registered an MIC of 2 µg/mL (≈ 3.74 µM).

As for `C=C[C@]1(C)C[C@@H](OC(=O)Cn2cc(-c3cccc(Cn4cnc5c(N(CC)CC)ncnc54)c3)nn2)[C@]2(C)[C@H](C)CC[C@]3(CCC(=O)[C@H]32)[C@@H](C)[C@@H]1O`, the MIC amounted to 1 µg/mL (≈ 1.41 µM).

`C=C[C@]1(C)C[C@@H](OC(=O)Cn2cc(-c3ccccc3C#N)nn2)[C@]2(C)[C@H](C)CC[C@]3(CCC(=O)[C@H]32)[C@@H](C)[C@@H]1O` registered an MIC of 0.5 µg/mL (≈ 0.942 µM).

The molecule `C=C[C@]1(C)C[C@@H](OC(=O)Cn2cc(-c3ccc(Cn4cnc5c(NCCN)ncnc54)cc3)nn2)[C@]2(C)[C@H](C)CC[C@]3(CCC(=O)[C@H]32)[C@@H](C)[C@@H]1O` had an MIC of 0.5 µg/mL (≈ 0.719 µM).

Take `C=C[C@]1(C)C[C@@H](OC(=O)Cn2cc(-c3cccc(C#N)c3)nn2)[C@]2(C)[C@H](C)CC[C@]3(CCC(=O)[C@H]32)[C@@H](C)[C@@H]1O`: the lowest concentration to inhibit growth (MIC) was 1 µg/mL (≈ 1.88 µM).

For the molecule `C=C[C@]1(C)C[C@@H](OC(=O)Cn2cc(-c3ccccc3)nn2)[C@]2(C)[C@H](C)CC[C@]3(CCC(=O)[C@H]32)[C@@H](C)[C@@H]1O`, the MIC came out at 2 µg/mL (≈ 3.96 µM).

With `C=C[C@]1(C)C[C@@H](OC(=O)Cn2cc(-c3ccccc3CN)nn2)[C@]2(C)[C@H](C)CC[C@]3(CCC(=O)[C@H]32)[C@@H](C)[C@@H]1O`, the lowest concentration to inhibit growth (MIC) was 4 µg/mL (≈ 7.48 µM).

As to `C=C[C@]1(C)C[C@@H](OC(=O)Cn2cc(-c3ccccc3Cn3cnc4c(N(CC)CC)ncnc43)nn2)[C@]2(C)[C@H](C)CC[C@]3(CCC(=O)[C@H]32)[C@@H](C)[C@@H]1O`, the MIC came to 1 µg/mL (≈ 1.41 µM).

`C=C[C@]1(C)C[C@@H](OC(=O)Cn2cc(-c3cccc(Cn4cc(C)c(=O)[nH]c4=O)c3)nn2)[C@]2(C)[C@H](C)CC[C@]3(CCC(=O)[C@H]32)[C@@H](C)[C@@H]1O` gave an MIC of 1 µg/mL (≈ 1.55 µM).

With `C=C[C@]1(C)C[C@@H](OC(=O)Cn2cc(-c3ccc(Cn4cnc5c(N(CC)CC)ncnc54)cc3)nn2)[C@]2(C)[C@H](C)CC[C@]3(CCC(=O)[C@H]32)[C@@H](C)[C@@H]1O`, the MIC came out at 0.25 µg/mL (≈ 0.353 µM).

Turning to `C=C[C@]1(C)C[C@@H](OC(=O)Cn2cc(-c3ccc(Cn4cc(C)c(=O)[nH]c4=O)cc3)nn2)[C@]2(C)[C@H](C)CC[C@]3(CCC(=O)[C@H]32)[C@@H](C)[C@@H]1O`, 0.13 µg/mL (≈ 0.202 µM) was the least that counted as inhibitory (MIC).

For the molecule `C=C[C@]1(C)C[C@@H](OC(=O)Cn2cc(-c3ccc(CN(CC)CC)cc3)nn2)[C@]2(C)[C@H](C)CC[C@]3(CCC(=O)[C@H]32)[C@@H](C)[C@@H]1O`, the lowest concentration to inhibit growth (MIC) was 4 µg/mL (≈ 6.77 µM).

With `C=C[C@]1(C)C[C@@H](OC(=O)Cn2cc(-c3ccc(Cc4ccc(OC)cc4)cc3)nn2)[C@]2(C)[C@H](C)CC[C@]3(CCC(=O)[C@H]32)[C@@H](C)[C@@H]1O`, the lowest concentration to inhibit growth (MIC) was 8 µg/mL (≈ 12.8 µM).

As to `C=C[C@]1(C)C[C@@H](OC(=O)Cn2cc(-c3cccc(CO)c3)nn2)[C@]2(C)[C@H](C)CC[C@]3(CCC(=O)[C@H]32)[C@@H](C)[C@@H]1O`, the MIC was found to be 0.5 µg/mL (≈ 0.933 µM).

As for `C=C[C@]1(C)C[C@@H](OC(=O)Cn2cc(-c3cccc(Cn4cnc5c(N)ncnc54)c3)nn2)[C@]2(C)[C@H](C)CC[C@]3(CCC(=O)[C@H]32)[C@@H](C)[C@@H]1O`, the MIC is 0.25 µg/mL (≈ 0.383 µM).

Take `C=C[C@]1(C)C[C@@H](OC(=O)Cn2cc(-c3ccccc3Cn3cc(C)c(=O)[nH]c3=O)nn2)[C@]2(C)[C@H](C)CC[C@]3(CCC(=O)[C@H]32)[C@@H](C)[C@@H]1O`: the MIC is 1 µg/mL (≈ 1.55 µM).

Consider `C=C[C@]1(C)C[C@@H](OC(=O)Cn2cc(-c3cccc(Cc4cccc(CO)c4)c3)nn2)[C@]2(C)[C@H](C)CC[C@]3(CCC(=O)[C@H]32)[C@@H](C)[C@@H]1O`, for which the MIC was determined as 1 µg/mL (≈ 1.6 µM).

Turning to `C=C[C@]1(C)C[C@@H](OC(=O)Cn2cc(-c3ccc(CN4CCN(C)CC4)cc3)nn2)[C@]2(C)[C@H](C)CC[C@]3(CCC(=O)[C@H]32)[C@@H](C)[C@@H]1O`, the MIC is 4 µg/mL (≈ 6.47 µM).

`C=C[C@]1(C)C[C@@H](OC(=O)Cn2cc(-c3ccccc3Cn3cnc4c(N(CC)CC)nc(N)nc43)nn2)[C@]2(C)[C@H](C)CC[C@]3(CCC(=O)[C@H]32)[C@@H](C)[C@@H]1O` displayed a minimal inhibitory concentration (MIC) of 0.5 µg/mL (≈ 0.691 µM).

On to `C=C[C@]1(C)C[C@@H](OC(=O)Cn2cc(-c3cccc(CN(CC)CC)c3)nn2)[C@]2(C)[C@H](C)CC[C@]3(CCC(=O)[C@H]32)[C@@H](C)[C@@H]1O`, for which the MIC was found to be 2 µg/mL (≈ 3.39 µM).

The molecule `C=C[C@]1(C)C[C@@H](OC(=O)Cn2cc(-c3cccc(N)c3)nn2)[C@]2(C)[C@H](C)CC[C@]3(CCC(=O)[C@H]32)[C@@H](C)[C@@H]1O` came in with an MIC of 1 µg/mL (≈ 1.92 µM).

`C=C[C@]1(C)C[C@@H](OC(=O)Cn2cc(-c3ccccc3Cn3cnc4c(N)ncnc43)nn2)[C@]2(C)[C@H](C)CC[C@]3(CCC(=O)[C@H]32)[C@@H](C)[C@@H]1O` registered an MIC of 0.5 µg/mL (≈ 0.766 µM).

`C=C[C@]1(C)C[C@@H](OC(=O)Cn2cc(-c3ccccc3Cc3ccc(OC)cc3)nn2)[C@]2(C)[C@H](C)CC[C@]3(CCC(=O)[C@H]32)[C@@H](C)[C@@H]1O` had an MIC of 2 µg/mL (≈ 3.2 µM).

Consider `C=C[C@]1(C)C[C@@H](OC(=O)Cn2cc(-c3ccc(CN4C(=O)c5ccccc5C4=O)cc3)nn2)[C@]2(C)[C@H](C)CC[C@]3(CCC(=O)[C@H]32)[C@@H](C)[C@@H]1O`, for which 0.25 µg/mL (≈ 0.376 µM) was the least that counted as inhibitory (MIC).

Consider `C=C[C@]1(C)C[C@@H](OC(=O)Cn2cc(-c3cccc(Cc4cccc(CN(CC)CC)c4)c3)nn2)[C@]2(C)[C@H](C)CC[C@]3(CCC(=O)[C@H]32)[C@@H](C)[C@@H]1O`, for which it took 2 µg/mL (≈ 2.94 µM) to inhibit growth (MIC).

For `C=C[C@]1(C)C[C@@H](OC(=O)Cn2cc(-c3cccc(Cn4cnc5c(N6CCN(C)CC6)ncnc54)c3)nn2)[C@]2(C)[C@H](C)CC[C@]3(CCC(=O)[C@H]32)[C@@H](C)[C@@H]1O`, the MIC is 0.5 µg/mL (≈ 0.679 µM).

Molecule `C=C[C@]1(C)C[C@@H](OC(=O)Cn2cc(-c3ccc(CO)cc3)nn2)[C@]2(C)[C@H](C)CC[C@]3(CCC(=O)[C@H]32)[C@@H](C)[C@@H]1O` returned a minimum inhibitory concentration (MIC) of 0.25 µg/mL (≈ 0.467 µM).

In turn, `C=C[C@]1(C)C[C@@H](OC(=O)Cn2cc(-c3cccc(Cc4ccc(N(CC)CC)cc4)c3)nn2)[C@]2(C)[C@H](C)CC[C@]3(CCC(=O)[C@H]32)[C@@H](C)[C@@H]1O` yielded an MIC of 8 µg/mL (≈ 12 µM).

`C=C[C@]1(C)C[C@@H](OC(=O)Cn2cc(-c3cccc(CN4CCN(C)CC4)c3)nn2)[C@]2(C)[C@H](C)CC[C@]3(CCC(=O)[C@H]32)[C@@H](C)[C@@H]1O` registered an MIC of 2 µg/mL (≈ 3.24 µM).

`C=C[C@]1(C)C[C@@H](OC(=O)Cn2cc(-c3cccc(Cc4ccc(OC)cc4)c3)nn2)[C@]2(C)[C@H](C)CC[C@]3(CCC(=O)[C@H]32)[C@@H](C)[C@@H]1O` came in with a minimum inhibitory concentration (MIC) of 16 µg/mL (≈ 25.6 µM).

For the molecule `C=C[C@]1(C)C[C@@H](OC(=O)Cn2cc(-c3ccc(Cn4cnc5c(NC(=N)N)ncnc54)cc3)nn2)[C@]2(C)[C@H](C)CC[C@]3(CCC(=O)[C@H]32)[C@@H](C)[C@@H]1O`, it took 0.5 µg/mL (≈ 0.72 µM) to inhibit growth (MIC).

Regarding `C=C[C@]1(C)C[C@@H](OC(=O)Cn2cc(-c3ccc(CN)cc3)nn2)[C@]2(C)[C@H](C)CC[C@]3(CCC(=O)[C@H]32)[C@@H](C)[C@@H]1O`, the MIC is 2 µg/mL (≈ 3.74 µM).

`C=C[C@]1(C)C[C@@H](OC(=O)Cn2cc(-c3cccc(Cn4cnc5c(N(CC)CC)nc(N)nc54)c3)nn2)[C@]2(C)[C@H](C)CC[C@]3(CCC(=O)[C@H]32)[C@@H](C)[C@@H]1O` came in with an MIC of 0.5 µg/mL (≈ 0.691 µM).
